# NR2E3 ag-1 – agonists of human NR2E3 nuclear receptor | Q9Y5X4 | CHO-S Gal4-NCOR/VP16-NR2E3 two-hybrid, luciferase | inhibition of corepressor binding, % at 3.98 µM | 360,000 tested, 0.35% active | AID 602229;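 active = inhibition above the mean of all tested compounds plus 3 SD, cut at about 70% in these data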;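 also: 0% = DMSO with NR2E3 transfected cells and 100% = cells lacking NR2E3 construct; higher means lower luciferase signal from less NR2E3 corepressor binding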
# Target sequence (Q9Y5X4 whole entry, looked up, the tested form may be a part): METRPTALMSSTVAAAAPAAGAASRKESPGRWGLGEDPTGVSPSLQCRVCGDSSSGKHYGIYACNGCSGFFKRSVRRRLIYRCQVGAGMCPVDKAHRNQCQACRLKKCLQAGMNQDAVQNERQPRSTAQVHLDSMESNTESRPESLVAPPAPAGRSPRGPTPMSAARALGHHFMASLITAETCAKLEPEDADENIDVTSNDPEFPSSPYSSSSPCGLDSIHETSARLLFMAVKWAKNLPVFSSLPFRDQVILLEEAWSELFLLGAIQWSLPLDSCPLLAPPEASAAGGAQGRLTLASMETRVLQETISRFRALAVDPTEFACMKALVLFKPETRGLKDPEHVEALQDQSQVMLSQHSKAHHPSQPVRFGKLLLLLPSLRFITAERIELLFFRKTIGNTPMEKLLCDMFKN
# 697 NFkB inh – lowers PMA/ionomycin-induced NF-kB signal in 697 B cells. inhibition, % at 4 µM. 697 B-cell NF-kB luciferase reporter, 16 h. 330,000 tested, 0.33% active; in the data active = inhibition above about 35%
# MPTP block – inhibitors of mitochondrial permeability transition pore | 360,000 tested, 1.4% active | AID 602449 | inhibition, % at 10 µM | isolated mouse mitochondria, Ca2+ swelling absorbance, 30 min;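 active = inhibition of 50% or more, scaled per plate between neutral and stimulator controls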;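 also: 0% = DMSO wells given calcium and 100% = 1 mM EGTA wells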
# Jurkat NFkB inh – inhibitors of the PMA/ionomycin-induced NF-kB reporter in Jurkat cells. inhibition, % at 4 µM. 330,000 tested, 0.53% active. PMA/ionomycin-induced NF-kB luciferase reporter, luminescence; in the data active = inhibition above about 50%
# NR2E3 ag-2 – NR2E3 (human) agonism. Q9Y5X4. GST-NR2E3/biotin-RetCOR TR-FRET, 1536-well. inhibition of corepressor binding, % at 4.78 µM. 320,000 tested, 0.12% active. AID 2300;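 active = percent inhibition above the cutoff of mean plus 3 SD of all tested compounds, set per screening campaign, cut at about 20% in these data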;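 also: 0% = DMSO wells and 100% = biotin wells as full block of FRET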
#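 Test system – NR2E3–RetCOR corepressor complex · Quantity – NR2E3 fusion 1.35 nM · Buffer or medium – Tris pH 7.5 · Incubation – Compound–protein incubation for 5 h at 4 °C · Technique – TR-FRET, Eu(K)-anti-GST donor, streptavidin-D2 acceptor, ex 340, em 617/671 nm · Evaluation – percent inhibition of 671/617 nm emission ratio versus biotin and DMSO controls · Plate – 1536-well format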
# aDG glyco up – increases alpha dystroglycan glycosylation | Pro5-aDG cells, alpha-DG glycosylation AlphaScreen (IIH6); 0% Pro5, 100% B10-LARGE cell signal | AID 624168 | activation, % at 10 µM | 360,000 tested, 0.22% active;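 active = activation of at least 8% versus controls, or a plate z-score of at least 8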;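 also: Pro5 are CHO cells carrying HIG-tagged alpha-DG that lacks glycosylation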
# aDG conf – confirmation of alpha dystroglycan glycosylation activators | Pro5-aDG cells, alpha-DG glycosylation, IIH6 AlphaLISA; scaled to LARGE-overexpressing B10 cells as 100% | activation, % at 10 µM (by protocol) | 600 tested, 17% active | AID 651671 | shares compounds with aDG glyco up;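 active = activation of at least 7% in one or more replicates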;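 also: cells exposed to compound for two days before detection; 0% = DMSO-treated Pro5 cells and 100% = DMSO-treated B10-LARGE cells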
# * marks the source's active call; other numbers are inactive results; . = no result given. A selection: hits, their analogues and other compounds. The true share with any hit is near 2.4%.
SMILES,NR2E3 ag-1,697 NFkB inh,MPTP block,Jurkat NFkB inh,NR2E3 ag-2,aDG glyco up,aDG conf
C/C(=N\Nc1ncc(Cl)cc1Cl)c1ccc2c(c1)OCO2,-25.1,-17.0,2.8,-26.5,-2.7,12.7*,-0.7
Cc1[nH]c(=S)c(C#N)c2c1CCCC2,4.8,8.7,-3.2,1.7,0.8,-0.2,.
COc1ccc(NC(=O)c2cc(OC)c(OC)c(OC)c2)cn1,-17.4,1.8,0.5,-12.1,-1.6,3.7*,0.4
CCC1Nc2ncnc(N3CCc4ccccc4C3)c2N(Cc2ccc(Cl)cc2)C1=O (stereo unspecified),-30.7,-13.9,0.8,-3.0,.,15.7*,1.3
O=C(OCc1ccccc1)N1CCC2CC1c1cc(Cl)ccc12 (stereo unspecified),-13.0,.,-2.2,.,.,9.7*,0.4
CN(C)C(=O)c1cn(-c2ccccc2)nc1-c1cccs1,-8.6,23.4,-0.3,-7.3,-0.2,61.6*,-0.3
COc1ccc(/C=N/Nc2nc(Nc3ccccc3)nc(N3CCCC3)n2)cc1[N+](=O)[O-],-16.4,16.5,-0.6,-4.4,2.1,-0.8,.
O=C(NCCCN1CCCC1=O)Nc1cc(Cl)ccc1Cl,-16.9,9.0,-0.5,10.7,1.7,-0.1,.
O=C(CSc1nnc(-c2ccc(Br)cc2)o1)Nc1cccc2ccccc12,-20.0,-13.3,1.2,-15.4,3.6,0.0,.
CC(=O)N1c2ccc(S(=O)(=O)N3CCC(C(=O)Nc4ccccn4)CC3)cc2CC1C (stereo unspecified),5.9,2.8,0.7,4.6,-0.1,0.1,.
COc1ccc(S(=O)(=O)N(C(C)=O)c2ccc(OC(C)=O)c3ccccc23)cc1[N+](=O)[O-],-16.9,15.7,3.3,14.0,-1.6,10.8*,2.1
CCN(c1ccccc1)S(=O)(=O)c1ccc(Cl)c(C(=O)Nc2ccncc2)c1,18.7,.,1.4,.,.,1.2,.
CC(=O)c1cnc2c(-c3ccc(Cl)cc3)cnn2c1C,-29.4,-90.2,-6.0,-44.3,-0.1,-0.1,.
O=C(CNC(=O)c1ccccc1)N/N=C/c1ccc([N+](=O)[O-])s1,-31.3,-1.2,-1.2,27.3,-5.1,11.6*,5.5*
CC(C)(C)OC(=O)N1CCC[C@H]1C(=O)NCc1ccc(F)cc1F,-4.1,.,-2.2,.,.,0.2,.
CC(=O)c1c(C)[nH]c(C(=O)Nc2cccc(S(=O)(=O)N3CCOCC3)c2)c1C,-8.8,29.2,4.0,-11.7,-2.4,-0.5,.
COc1cccc(S(=O)(=O)NCc2ccc(C(=O)Nc3cccc(Cl)c3)cc2)c1,9.7,-3.5,2.4,-4.2,1.6,4.7*,1.5
O=C(Nc1ccc(Cl)cc1)N1CCCN(Cc2ccc(F)cc2)C1,3.5,11.7,2.5,35.4,3.8,7.8*,1.2
COc1ccc(NC(=O)NC[C@@H]2CC[C@@H](Cc3ccc(-c4ccccc4)cc3)O2)cc1,-22.5,-7.7,2.8,.,.,6.4*,0.7
Cc1cccnc1CN1CCN(Cc2nc(Cc3cccc(F)c3)no2)CC1,11.1,17.5,0.6,-6.2,-2.9,0.0,.
CCCNC(=O)C1(C)CCCN(C(=O)c2sccc2C)C1 (stereo unspecified),-7.1,.,0.5,.,.,0.0,.
Cc1c(C(=O)N(Cc2ccc(Cl)cc2)C2CCS(=O)(=O)C2)oc2ccccc12 (stereo unspecified),-24.2,-12.9,2.6,0.1,2.1,2.3*,-0.5
S=C(c1cn(CCOc2ccccc2)c2ccccc12)N1CCCC1,-34.6,2.3,0.6,8.6,-2.2,3.0,.
CCNc1nc(SC(C)C(=O)OC)nc(N2CCOCC2)n1 (stereo unspecified),-5.1,11.6,-1.3,8.8,4.6,66.0*,-0.9
COc1ccc2nc(C)cc(N/N=C/c3ccccc3)c2c1,-56.4,-28.0,24.8,38.3,-1.0,-0.4,.
SMILES,NR2E3 ag-1,697 NFkB inh,MPTP block,Jurkat NFkB inh,NR2E3 ag-2,aDG glyco up,aDG conf
CCCOc1ccc(C(=O)Nc2ccc(N3CCOCC3)cc2N2CCOCC2)cc1OCC,-6.2,.,1.0,.,.,-0.1,.
COc1ccc(C(=O)Nc2ccc(C3(C#N)CCCC3)cc2)cc1,-19.5,-53.7,0.0,-19.4,-0.3,0.2,.
CSc1ncccc1C(=O)OCC(=O)NC12CC3CC(CC(C3)C1)C2,-2.2,-7.8,-1.0,-8.9,.,-0.2,.
O=C1NC(=Nc2ccccc2Cl)S/C1=C\c1cccc([N+](=O)[O-])c1,3.0,13.6,19.1,3.8,2.6,0.0,.
Cn1c(SCC(=O)Nc2ccc(NC(=O)c3cccc(F)c3)cc2)nnc1-c1ccncc1,-19.6,-0.6,-1.8,-1.9,-5.5,1.8*,-0.1
Cn1cnc([N+](=O)[O-])c1Oc1ccc2ccccc2c1,13.3,28.4,0.8,26.4,1.4,4.7*,-0.7
CC(C)COc1ccc(CSCCNC(=S)Nc2ccccc2)cc1,56.6,20.7,6.4,19.0,-3.4,4.6*,4.9*
O=C(c1ccccc1OC(F)F)N1CCN(S(=O)(=O)c2ccc3c(c2)OCCCO3)CC1,34.9,17.0,0.6,3.7,0.7,13.5*,-0.5
CC(C)CCn1c(SCC(=O)NC2CCS(=O)(=O)C2)nc2cc(Cl)ccc2c1=O (stereo unspecified),0.3,1.1,-0.3,1.3,-5.8,0.0,.
CCOc1ccc(-n2cc(C(=O)N3CCCCCC3)c3cc(OC)c(OC)cc3c2=O)cc1,-36.2,12.4,0.6,16.7,0.3,5.5*,9.9*
CC(=O)Oc1c(Cl)cc(N(C(C)=O)S(=O)(=O)c2ccccc2)c2ccccc12,-18.4,-6.2,2.9,-0.7,-0.7,3.1*,5.6*
Cc1cccn2c1nc(=S)n2C(=O)c1ccco1,-71.6,.,-0.2,.,-0.2,-0.2,.
CCN1CCN(c2ccc(S(=O)(=O)N3CCCCC3)cc2NC(=O)c2cccc(C(F)(F)F)c2)CC1,1.6,-42.9,8.8,4.6,-3.6,0.4,.
COc1ccc(NC(=S)c2ccc3ccccc3n2)cc1,-127.0,-47.6,-0.6,-66.5,-0.9,0.0,.
O=C(NCC1CCCCC1)c1[nH]c(C(F)(F)F)nc1-c1ccccc1,18.5,.,1.1,.,.,-0.2,.
CC[N+](C)(CC)CC(O)COCC1COc2ccccc2O1 (stereo unspecified),10.2,-12.5,-9.4,-5.7,1.3,4.6*,-0.8
CCOC1=C2CN(S(=O)(=O)c3ccc(C)cc3)C(c3cccc(Cl)c3)CC2N(S(=O)(=O)c2ccc(C)cc2)C(c2ccncc2)C1 (stereo unspecified),.,.,-0.4,.,.,-0.1,.
CCCCOc1ccc(CSc2nnc(C)n2N)cc1[N+](=O)[O-],26.9,7.5,0.8,-0.8,1.0,-0.1,.

# Screening results (PubChem)
